Measured values published in ChEMBL document CHEMBL5126673, “Inhibition of β-Amyloid Aggregation in Alzheimer's Disease: The Key Role of (Pro)electrophilic Warheads” (ACS Med Chem Lett, 2022).
The source made the active and inactive calls. No cut-off for these calls is given here.

How the values were obtained:
[1] = biological target: T1, Amyloid-beta precursor protein (Homo sapiens, UniProt P05067); assay: Inhibition of HFIP-pretreated amyloid beta (1 to 42 ) (unknown origin) self aggregation at 50 uM after 24 hrs by thioflavin-T fluorescence method relative to control
In short: (§1)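 Self-aggregation of 50 μM Aβ42 was measured by ThT fluorescence. Single-point % inhibition used compound at 50 μM (1:1 with Aβ42). IC50 was determined where inhibition exceeded 50%. Values are the mean of two independent experiments, each run in duplicate, ± SEM.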

[2] = biological target: T1, Amyloid-beta precursor protein; assay: Inhibition of HFIP-pretreated amyloid beta (1 to 42) (unknown origin) self aggregation after 24 hrs by thioflavin-T fluorescence method; in short: as §1
[3] = Electrochemical behavior of compound assessed as anodic peak for oxidation of catechol group in 0.2 M phosphate buffer using Ag/AgCl reference electrode by cyclic voltammetry; format: physicochemical
[4] = Electrochemical behavior of compound assessed as half wave redox potential in 0.2 M phosphate buffer using Ag/AgCl reference electrode by cyclic voltammetry; format: physicochemical
[5] = Reversible electrochemical behavior of compound assessed as cathodic peak for reconversion of ortho-benzoquinone in 0.2 M phosphate buffer using Ag/AgCl reference electrode by cyclic voltammetry; format: physicochemical
SH-SY5Y [6] = assay: Cytotoxicity against human SH-SY5Y cells assessed as reduction in cell viability at 5 to 10 uM measured after 24 hrs by MTT assay; format: toxicity, cell-based; conditions: dose 5-10 µM
In short: (§2)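 Human neuroblastoma SH-SY5Y cells were treated with compound at 5 and 10 μM for 24 h. Viability was read by MTT assay.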

[7] = biological target: T1, Amyloid-beta precursor protein; assay: Inhibition of HFIP-pretreated amyloid beta (1 to 42 ) (unknown origin) self aggregation assessed as increase in protein oxidation at 50 uM after 24 hrs by LC-MS/MS analysis
In short: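 Aβ42 incubated with or without compound at an equimolar level under the ThT assay conditions. Oxidized Aβ42 was followed by MS as the ratio of the oxidized-Aβ42 signal to the reserpine internal-standard signal, plotted against incubation time.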

[8] = biological target: T1, Amyloid-beta precursor protein; assay: Binding affinity to HFIP-pretreated amyloid beta (1 to 42) (unknown origin) assessed as lys16-adduct formation by measuring increase in molecular mass at 50 uM measured up to 6 hrs by LC-MS/MS analysis
In short: (§3)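 Aβ42 at 50 μM co-incubated with test compound at 50 μM (1:1) under the ThT assay conditions. Deconvoluted mass spectra were taken at 0, 6 and 24 h. Adducts were scored as new higher-mass species, i.e. mass increments over Aβ42.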

[9] = biological target: T1, Amyloid-beta precursor protein; assay: Binding affinity to HFIP-pretreated amyloid beta (1 to 42) (unknown origin) assessed as lys16-adduct formation by measuring increase in molecular mass at 50 uM measured at 24 hrs by LC-MS/MS analysis; in short: as §3
[10] = biological target: T1, Amyloid-beta precursor protein; assay: Inhibition of HFIP-pretreated amyloid beta (1 to 42 ) (unknown origin) self aggregation at 50 uM after 24 hrs by LC-MS/MS analysis relative to control
In short: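 Aβ42 at 50 μM incubated under the ThT assay conditions with or without compound at 50 μM (1:1). Residual monomeric Aβ42 was quantified by MS, and % inhibition was taken against compound-free samples.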

SH-SY5Y [11] = assay: Cytotoxicity against human SH-SY5Y cells assessed as reduction in cell viability at 10 uM measured after 24 hrs by MTT assay relative to control; format: toxicity, cell-based; in short: as §2

T1 sequence (P05067 whole entry): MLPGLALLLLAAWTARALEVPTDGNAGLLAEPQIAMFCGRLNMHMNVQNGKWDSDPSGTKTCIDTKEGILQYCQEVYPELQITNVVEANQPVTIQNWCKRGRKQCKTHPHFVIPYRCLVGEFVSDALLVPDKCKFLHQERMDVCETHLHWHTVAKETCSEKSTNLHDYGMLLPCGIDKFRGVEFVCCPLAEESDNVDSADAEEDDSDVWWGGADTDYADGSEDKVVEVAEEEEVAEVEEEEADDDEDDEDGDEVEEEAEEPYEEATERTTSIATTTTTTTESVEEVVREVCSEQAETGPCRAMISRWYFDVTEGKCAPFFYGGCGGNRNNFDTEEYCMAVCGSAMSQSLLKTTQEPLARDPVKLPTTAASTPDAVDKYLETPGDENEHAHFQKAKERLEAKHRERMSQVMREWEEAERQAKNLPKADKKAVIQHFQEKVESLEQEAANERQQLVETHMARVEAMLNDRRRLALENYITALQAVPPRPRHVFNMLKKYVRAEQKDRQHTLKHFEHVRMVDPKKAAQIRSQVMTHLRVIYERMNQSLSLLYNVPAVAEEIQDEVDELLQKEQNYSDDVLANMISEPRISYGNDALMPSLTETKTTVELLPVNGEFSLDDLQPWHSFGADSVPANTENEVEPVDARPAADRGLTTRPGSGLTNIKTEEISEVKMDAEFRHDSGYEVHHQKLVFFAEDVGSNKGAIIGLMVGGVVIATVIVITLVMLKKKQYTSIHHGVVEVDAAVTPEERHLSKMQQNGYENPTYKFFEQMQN

| inhibition [1] [%] | IC50 [2] [µM] | Ep [3] [V] | Activity [4] [V] | Activity [5] | inhibition [7] | Activity [8] [Da] | Activity [9] [Da] | inhibition [10] [%] | SMILES | Activity (SH-SY5Y [6]) | Activity (SH-SY5Y [11]) [%] |
| --- | --- | --- | --- | --- | --- | --- | --- | --- | --- | --- | --- |
| > 90 | 3.99 | 0.19 | 0.1 | Active |  |  |  |  | CCCSC(=O)/C=C/c1ccc(O)c(O)c1 | Non-Toxic |  |
| > 90 |  | 0.32 | 0.1 | Active | Active | 232 | 268 | 43.6 | CCCSC(=O)/C=C/c1cc(O)ccc1O |  | > 50 |
| < 10 |  | 0.76 | 0.66 | Active |  |  |  | < 10 | CCCSC(=O)/C=C/c1cc(O)cc(O)c1 | Non-Toxic |  |
